Legend:
[1] = biological target: Metabotropic glutamate receptor 1 (Rattus norvegicus, UniProt P23385); assay: Activity at rat mGluR1 expressed in HEK293 cells assessed as calcium mobilization by FLIPR; format: functional, cell-based
Method in brief: (§1)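 Rat receptor cDNA transiently transfected into HEK293 (Lipofectamine Plus), seeded 24 h later, assayed next day. Cells loaded with 3 µM Fluo-4/0.01% pluronic in HEPES-buffered HBSS pH 7.4 with BSA and 2.5 mM probenecid, 1 h, 37 °C. Glutamate at EC80 or EC10 added with compound. FLIPR read over 3 min at room temperature. Maximum fluorescence change fitted by Hill equation.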

[2] = biological target: Glutamate receptor ionotropic, kainate 2 (Rattus norvegicus, UniProt P42260); assay: Displacement of [3H]SYM2081 from rat recombinant iGluR6
[3] = biological target: Glutamate receptor ionotropic, kainate 1 (Rattus norvegicus, UniProt P22756); assay: Displacement of [3H]SYM2081 from rat recombinant iGluR5
[4] = Displacement of [3H]AMPA from AMPA receptor in rat synaptosomes; format: subcellular, Brain
[5] = biological target: T1, Metabotropic glutamate receptor 2 (Rattus norvegicus, UniProt P31421); assay: Displacement of [3H][…] from rat mGluR2 expressed in CHO cells by SPA; format: cell-based
Method in brief: (§2)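 Membranes from transiently transfected CHO cells harvested 48 h post-transfection, protein by Bradford, stored at -80 °C. SPA binding at 10 µg protein/well in 50 mM Tris-HCl pH 7.0 with 2 mM MgCl2, 2 nM [3H]LY341495 and WGA-SPA beads. Incubated 45 min on ice, then overnight at 4 °C. Nonspecific binding with 10 µM LY341495. Ki by Cheng-Prusoff.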

[6] = Displacement of [3H]KA from KA receptor in rat synaptosomes; format: subcellular, Brain
[7] = biological target: T1, Metabotropic glutamate receptor 2; assay: Activity at rat mGluR2 expressed in CHO cells assessed as calcium mobilization by FLIPR; format: functional, cell-based
Method in brief: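 Rat mGluR2 cDNA co-transfected 8:2 with C. elegans GR Qi3 chimera cDNA into CHO cells (Lipofectamine Plus, 10 µg DNA/~7×10^6 cells). Fluo-4 loading for 1 h at 37 °C. Stimulation with EC80 or EC10 glutamate plus compound. FLIPR maximum fluorescence change over 3 min at room temperature, baseline-subtracted, fitted by Hill equation.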

Glutamate NMDA receptor = assay: Displacement of [3H]CGP 39653 from NMDA receptor in rat synaptosomes; format: subcellular, Brain
[8] = biological target: Metabotropic glutamate receptor 5 (Rattus norvegicus, UniProt P31424); assay: Activity at rat mGluR5 expressed in HEK293 cells assessed as calcium mobilization by FLIPR; format: functional, cell-based; method in brief: as §1
[9] = biological target: Metabotropic glutamate receptor 4 (Homo sapiens, UniProt Q14833); assay: Activity at mGluR4 assessed as calcium mobilization by FLIPR; format: functional
[10] = biological target: Metabotropic glutamate receptor 3 (Rattus norvegicus, UniProt P31422); assay: Displacement of [3H][…] from rat mGluR3 expressed in CHO cells by SPA; format: cell-based; method in brief: as §2
[11] = biological target: T2, Glutamate receptor ionotropic, kainate 4 (Rattus norvegicus, UniProt Q01812); assay: Binding affinity to rat cloned KA1 receptor
T2 sequence (Q01812 whole entry): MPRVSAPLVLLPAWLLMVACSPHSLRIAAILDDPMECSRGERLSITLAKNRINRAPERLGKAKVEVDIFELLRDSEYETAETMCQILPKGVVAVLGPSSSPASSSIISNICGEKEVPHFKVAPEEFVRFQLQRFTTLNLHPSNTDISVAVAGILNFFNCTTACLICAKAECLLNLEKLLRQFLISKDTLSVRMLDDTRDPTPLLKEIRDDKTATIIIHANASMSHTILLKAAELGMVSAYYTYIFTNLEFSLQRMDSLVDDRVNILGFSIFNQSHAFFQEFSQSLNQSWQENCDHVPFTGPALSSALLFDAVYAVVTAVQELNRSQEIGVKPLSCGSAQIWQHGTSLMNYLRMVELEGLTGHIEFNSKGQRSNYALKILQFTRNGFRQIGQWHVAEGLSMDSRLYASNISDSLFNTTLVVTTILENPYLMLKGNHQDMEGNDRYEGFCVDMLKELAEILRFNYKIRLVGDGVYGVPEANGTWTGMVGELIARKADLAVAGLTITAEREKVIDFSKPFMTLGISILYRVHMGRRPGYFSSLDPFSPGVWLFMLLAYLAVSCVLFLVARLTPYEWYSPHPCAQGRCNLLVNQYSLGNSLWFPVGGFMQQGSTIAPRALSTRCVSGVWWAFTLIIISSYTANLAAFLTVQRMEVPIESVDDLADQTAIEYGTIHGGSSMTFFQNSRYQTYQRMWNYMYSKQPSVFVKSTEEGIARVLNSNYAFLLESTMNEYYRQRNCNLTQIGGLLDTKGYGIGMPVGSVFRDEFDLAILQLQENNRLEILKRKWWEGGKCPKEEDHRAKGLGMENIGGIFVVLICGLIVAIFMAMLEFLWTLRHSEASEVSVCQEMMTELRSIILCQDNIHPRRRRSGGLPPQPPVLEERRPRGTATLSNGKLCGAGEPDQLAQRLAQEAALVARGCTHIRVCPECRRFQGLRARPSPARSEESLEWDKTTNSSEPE

Escherichia coli [12] = assay: Activity at Escherichia coli JM103 aspartate aminotransferase
Method in brief: (§3)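 E. coli AAT purified from overexpressing JM103 carrying pUC119-aspC. Run at 25 °C in 0.1 M potassium phosphate pH 7.6 with 40 mM Asp, 0.2 mM NADH, 0.1-10 mM ketoacid substrate, 0.05 UI AAT and 2 UI malic dehydrogenase coupling. Rates taken from linear OD decay at 340 nm. Kinetic parameters and standard errors from Hanes-Woolf plot by least squares.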

Escherichia coli [13] = assay: Activity at Escherichia coli JM103 aspartate aminotransferase relative to alpha-ketoglutarate; method in brief: as §3

Sequence of Glutamate receptor ionotropic, kainate 2 (P42260 whole entry): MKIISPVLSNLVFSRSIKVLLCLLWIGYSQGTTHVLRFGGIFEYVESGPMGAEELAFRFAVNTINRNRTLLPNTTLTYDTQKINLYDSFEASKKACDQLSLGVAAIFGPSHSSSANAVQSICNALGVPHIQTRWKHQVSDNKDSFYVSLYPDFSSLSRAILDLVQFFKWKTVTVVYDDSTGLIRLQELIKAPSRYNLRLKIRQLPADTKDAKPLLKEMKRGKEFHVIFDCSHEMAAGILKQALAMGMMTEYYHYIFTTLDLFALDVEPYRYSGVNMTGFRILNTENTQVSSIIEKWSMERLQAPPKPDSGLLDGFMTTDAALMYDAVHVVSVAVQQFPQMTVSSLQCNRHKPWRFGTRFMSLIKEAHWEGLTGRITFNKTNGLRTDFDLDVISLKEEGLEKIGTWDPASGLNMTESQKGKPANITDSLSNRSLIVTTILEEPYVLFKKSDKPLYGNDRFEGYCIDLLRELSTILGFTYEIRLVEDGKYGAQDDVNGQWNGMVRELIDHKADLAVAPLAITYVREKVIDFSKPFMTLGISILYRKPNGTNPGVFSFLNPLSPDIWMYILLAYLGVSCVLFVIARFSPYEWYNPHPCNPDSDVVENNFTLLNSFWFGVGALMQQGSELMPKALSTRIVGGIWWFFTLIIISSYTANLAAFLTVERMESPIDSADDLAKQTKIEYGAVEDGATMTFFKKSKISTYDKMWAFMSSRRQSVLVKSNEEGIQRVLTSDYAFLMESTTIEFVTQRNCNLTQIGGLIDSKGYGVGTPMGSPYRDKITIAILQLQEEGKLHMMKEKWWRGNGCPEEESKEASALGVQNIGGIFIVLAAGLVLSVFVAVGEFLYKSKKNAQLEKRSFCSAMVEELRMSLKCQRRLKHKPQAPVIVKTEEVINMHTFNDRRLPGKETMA
Sequence of Metabotropic glutamate receptor 1 (P23385 whole entry): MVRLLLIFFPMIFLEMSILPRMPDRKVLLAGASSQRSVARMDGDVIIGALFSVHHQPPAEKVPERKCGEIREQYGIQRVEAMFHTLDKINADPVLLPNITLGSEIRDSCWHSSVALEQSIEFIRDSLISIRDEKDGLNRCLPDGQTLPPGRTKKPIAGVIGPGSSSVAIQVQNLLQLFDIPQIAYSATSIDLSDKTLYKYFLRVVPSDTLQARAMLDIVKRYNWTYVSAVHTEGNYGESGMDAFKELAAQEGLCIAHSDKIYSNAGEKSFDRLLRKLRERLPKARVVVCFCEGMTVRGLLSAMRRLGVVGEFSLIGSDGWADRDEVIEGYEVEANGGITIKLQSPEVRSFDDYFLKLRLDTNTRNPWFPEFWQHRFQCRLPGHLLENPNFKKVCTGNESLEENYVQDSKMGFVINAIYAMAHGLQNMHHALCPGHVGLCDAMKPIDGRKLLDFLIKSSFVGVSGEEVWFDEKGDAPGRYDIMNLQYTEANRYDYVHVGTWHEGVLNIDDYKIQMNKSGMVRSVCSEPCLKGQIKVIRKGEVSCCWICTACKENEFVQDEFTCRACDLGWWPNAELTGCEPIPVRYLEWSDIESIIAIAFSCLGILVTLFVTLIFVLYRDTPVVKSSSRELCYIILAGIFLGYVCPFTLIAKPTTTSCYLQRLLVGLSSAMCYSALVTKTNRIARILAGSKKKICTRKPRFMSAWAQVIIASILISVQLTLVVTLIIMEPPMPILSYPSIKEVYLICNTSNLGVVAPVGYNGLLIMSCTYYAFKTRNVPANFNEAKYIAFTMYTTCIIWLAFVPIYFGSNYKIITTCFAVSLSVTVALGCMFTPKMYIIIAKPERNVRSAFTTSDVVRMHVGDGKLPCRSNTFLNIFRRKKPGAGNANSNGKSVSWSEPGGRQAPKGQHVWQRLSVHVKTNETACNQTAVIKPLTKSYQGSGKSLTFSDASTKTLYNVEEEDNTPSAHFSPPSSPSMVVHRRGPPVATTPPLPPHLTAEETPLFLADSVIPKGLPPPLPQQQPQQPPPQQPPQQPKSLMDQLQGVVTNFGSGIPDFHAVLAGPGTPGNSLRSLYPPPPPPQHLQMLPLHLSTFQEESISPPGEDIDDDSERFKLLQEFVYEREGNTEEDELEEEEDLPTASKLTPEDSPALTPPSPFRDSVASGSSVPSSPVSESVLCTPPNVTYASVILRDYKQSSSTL
Sequence of Metabotropic glutamate receptor 3 (P31422 whole entry): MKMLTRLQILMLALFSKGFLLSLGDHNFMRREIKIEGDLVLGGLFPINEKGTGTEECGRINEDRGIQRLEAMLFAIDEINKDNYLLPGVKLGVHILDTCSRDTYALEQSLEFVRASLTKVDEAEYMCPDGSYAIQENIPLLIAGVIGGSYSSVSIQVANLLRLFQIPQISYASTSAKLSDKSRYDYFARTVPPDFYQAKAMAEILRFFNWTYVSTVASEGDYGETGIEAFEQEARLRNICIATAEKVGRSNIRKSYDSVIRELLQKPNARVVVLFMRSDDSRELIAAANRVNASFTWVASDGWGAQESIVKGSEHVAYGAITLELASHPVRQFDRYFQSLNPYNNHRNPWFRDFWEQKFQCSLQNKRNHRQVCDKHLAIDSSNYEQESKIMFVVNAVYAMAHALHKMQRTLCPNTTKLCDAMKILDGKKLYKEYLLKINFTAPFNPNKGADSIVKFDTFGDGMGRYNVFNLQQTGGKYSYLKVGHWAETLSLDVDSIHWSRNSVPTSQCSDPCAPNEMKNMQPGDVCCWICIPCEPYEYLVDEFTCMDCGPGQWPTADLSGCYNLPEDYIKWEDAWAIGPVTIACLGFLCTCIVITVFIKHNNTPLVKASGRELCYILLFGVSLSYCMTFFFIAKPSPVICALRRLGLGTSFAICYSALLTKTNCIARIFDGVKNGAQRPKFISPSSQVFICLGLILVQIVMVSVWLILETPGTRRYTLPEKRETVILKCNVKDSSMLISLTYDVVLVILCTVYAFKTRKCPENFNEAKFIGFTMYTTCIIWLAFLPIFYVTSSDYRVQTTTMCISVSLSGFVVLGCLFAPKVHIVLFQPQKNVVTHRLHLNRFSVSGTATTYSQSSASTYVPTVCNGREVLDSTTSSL
T1 sequence (P31421 whole entry): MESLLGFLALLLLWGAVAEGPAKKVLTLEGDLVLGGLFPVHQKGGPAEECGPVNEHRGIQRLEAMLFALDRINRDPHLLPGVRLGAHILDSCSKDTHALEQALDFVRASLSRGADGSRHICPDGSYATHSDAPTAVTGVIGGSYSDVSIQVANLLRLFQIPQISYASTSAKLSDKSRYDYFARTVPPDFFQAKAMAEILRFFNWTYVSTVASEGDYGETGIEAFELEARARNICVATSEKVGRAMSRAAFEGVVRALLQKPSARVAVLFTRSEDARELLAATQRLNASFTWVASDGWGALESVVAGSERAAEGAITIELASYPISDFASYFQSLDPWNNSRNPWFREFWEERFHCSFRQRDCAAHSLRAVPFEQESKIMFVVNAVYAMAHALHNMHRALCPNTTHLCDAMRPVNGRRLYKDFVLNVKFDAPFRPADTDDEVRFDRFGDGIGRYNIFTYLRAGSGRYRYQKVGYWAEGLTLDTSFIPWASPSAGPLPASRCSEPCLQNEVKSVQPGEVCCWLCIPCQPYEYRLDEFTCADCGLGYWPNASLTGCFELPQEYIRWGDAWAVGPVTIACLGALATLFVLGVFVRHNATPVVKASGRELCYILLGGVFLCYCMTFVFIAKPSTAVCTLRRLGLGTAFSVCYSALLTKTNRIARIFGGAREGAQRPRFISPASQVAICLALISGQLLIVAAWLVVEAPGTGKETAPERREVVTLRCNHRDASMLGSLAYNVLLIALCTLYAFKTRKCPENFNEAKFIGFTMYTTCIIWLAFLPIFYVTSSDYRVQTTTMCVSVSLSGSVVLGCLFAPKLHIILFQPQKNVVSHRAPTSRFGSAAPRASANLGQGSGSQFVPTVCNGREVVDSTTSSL
Sequence of Glutamate receptor ionotropic, kainate 1 (P22756 whole entry): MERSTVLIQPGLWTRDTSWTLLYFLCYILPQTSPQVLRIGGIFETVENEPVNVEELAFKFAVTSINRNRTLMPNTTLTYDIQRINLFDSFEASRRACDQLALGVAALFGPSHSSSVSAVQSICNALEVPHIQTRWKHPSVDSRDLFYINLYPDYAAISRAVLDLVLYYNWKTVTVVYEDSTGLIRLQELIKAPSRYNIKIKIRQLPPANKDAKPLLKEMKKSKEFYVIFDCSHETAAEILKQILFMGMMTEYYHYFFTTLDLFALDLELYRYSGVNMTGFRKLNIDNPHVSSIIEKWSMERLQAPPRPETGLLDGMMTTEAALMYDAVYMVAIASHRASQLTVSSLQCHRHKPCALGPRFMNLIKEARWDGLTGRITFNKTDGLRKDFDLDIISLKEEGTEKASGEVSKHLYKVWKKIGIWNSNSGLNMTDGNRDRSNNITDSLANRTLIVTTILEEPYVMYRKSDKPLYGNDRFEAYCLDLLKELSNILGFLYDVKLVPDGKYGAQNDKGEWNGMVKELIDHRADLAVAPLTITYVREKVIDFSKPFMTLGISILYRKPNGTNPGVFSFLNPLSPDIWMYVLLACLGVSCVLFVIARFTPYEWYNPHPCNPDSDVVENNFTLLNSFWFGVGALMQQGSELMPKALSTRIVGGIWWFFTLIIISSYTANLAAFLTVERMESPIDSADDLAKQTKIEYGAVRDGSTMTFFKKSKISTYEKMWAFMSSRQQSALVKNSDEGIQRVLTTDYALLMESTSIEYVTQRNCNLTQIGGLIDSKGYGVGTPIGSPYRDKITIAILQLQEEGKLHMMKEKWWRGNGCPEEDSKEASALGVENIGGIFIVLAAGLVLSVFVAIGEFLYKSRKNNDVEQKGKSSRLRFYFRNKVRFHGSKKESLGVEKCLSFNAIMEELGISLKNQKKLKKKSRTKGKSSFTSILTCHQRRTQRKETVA

SMILES | Ki ([2]; read-out: Ki) | Ki ([3]; read-out: Ki) | IC50 [4] | IC50 [6] | pIC50 [6] | Ki (Glutamate NMDA receptor) | other results
COC(=O)CC[C@H](C[C@H](N)C(=O)O)C(=O)O | 6.67 µM | 0.0428 µM | 31 µM | 7.9 µM | 5.1 | > 100 µM | EC50 [1]: > 100 µM; Ki ([2]; read-out: pKi (converted)): 6.17 µM; Ki ([3]; read-out: pKi (converted)): 0.0417 µM; pIC50 [4]: 4.51; Ki [5]: > 1000 µM; EC50 [7]: > 100 µM; EC50 [8]: > 100 µM; EC50 [9]: > 100 µM; Ki [10]: > 1000 µM
CNC(=O)CC[C@H](C[C@H](N)C(=O)O)C(=O)O | 0.123 µM | 0.00381 µM | 32 µM | 29 µM | 4.54 | > 100 µM | EC50 [1]: > 100 µM; Ki ([2]; read-out: pKi (converted)): 0.12 µM; pIC50 [4]: 4.51; Ki [5]: > 1000 µM; EC50 [7]: > 100 µM; EC50 [8]: > 100 µM; EC50 [9]: > 100 µM; Ki [10]: > 1000 µM
CCNC(=O)CC[C@H](C[C@H](N)C(=O)O)C(=O)O | 10.6 µM | 0.641 µM | 74 µM | 41 µM | 4.39 | > 100 µM | EC50 [1]: > 100 µM; Ki ([2]; read-out: pKi (converted)): 10.2 µM; pIC50 [4]: 4.13; Ki [5]: > 1000 µM; EC50 [7]: > 100 µM; EC50 [8]: > 100 µM; EC50 [9]: > 100 µM; Ki [10]: > 1000 µM
C/C(=C\C=C\[C@@H](C)C(=O)O)[C@H]1CN[C@H](C(=O)O)[C@H]1CC(=O)O [DOMORIC ACID] | 0.00604 µM | 0.00111 µM | – | – | – | – | Ki ([2]; read-out: pKi (converted)): 0.00575 µM; Ki ([3]; read-out: pKi (converted)): 0.00107 µM; Ki [11]: 0.04 µM
C[C@H](C[C@H](N)C(=O)O)C(=O)O [2S,4R-4-METHYLGLUTAMATE] | 0.017 µM | – | – | – | – | – | –
O=C(O)C(=O)CC(CO)C(=O)O (racemic) | – | – | – | – | – | – | Km (Escherichia coli [12]): 4700 µM; kcat (Escherichia coli [13]): 1.6%
C=C(C)[C@H]1CN[C@H](C(=O)O)[C@H]1CC(=O)O [KAINIC ACID] | – | – | – | – | – | – | Ki [11]: 0.0047 µM
O=C(O)C(=O)CC(COCc1ccccc1)C(=O)O (racemic) | – | – | – | – | – | – | Km (Escherichia coli [12]): 90 µM; kcat (Escherichia coli [13]): 11%
COC(=O)CC(CC(=O)C(=O)O)C(=O)O (racemic) | – | – | – | – | – | – | Km (Escherichia coli [12]): 1800 µM; kcat (Escherichia coli [13]): 41%
N[C@@H](Cn1oc(=O)[nH]c1=O)C(=O)O [QUISQUALATE] | – | 0.171 µM | – | – | – | – | –
COC(=O)CCC(CC(=O)C(=O)O)C(=O)O (racemic) | – | – | – | – | – | – | Km (Escherichia coli [12]): 610 µM; kcat (Escherichia coli [13]): 33.6%
O=C(O)CC(CC(=O)C(=O)O)C(=O)O (racemic) | – | – | – | – | – | – | Km (Escherichia coli [12]): 30100 µM; kcat (Escherichia coli [13]): 1.1%
N[C@@H](C[C@@H](CO)C(=O)O)C(=O)O | – | – | 44 µM | 0.24 µM | 6.62 | 15 µM | pIC50 [4]: 4.35
NC(=O)CC[C@H](C[C@H](N)C(=O)O)C(=O)O | 9.66 µM | 0.00745 µM | 25 µM | 16 µM | 4.8 | > 100 µM | EC50 [1]: > 100 µM; pIC50 [4]: 4.6; Ki [5]: > 1000 µM; EC50 [7]: > 100 µM; EC50 [8]: > 100 µM; EC50 [9]: > 100 µM; Ki [10]: > 1000 µM

The next lines start with results.

Ki ([2]; read-out: Ki) | Ki ([3]; read-out: Ki) | IC50 [4] | IC50 [6] | pIC50 [6] | Ki (Glutamate NMDA receptor) | SMILES | other results
– | – | > 100 µM | 12 µM | 4.93 | 26 µM | N[C@@H](C[C@@H](COCc1ccccc1)C(=O)O)C(=O)O | –
– | – | > 100 µM | 39 µM | 4.41 | > 100 µM | N[C@@H](C[C@@H](CC(=O)O)C(=O)O)C(=O)O | –
> 100 µM | 0.138 µM | > 100 µM | > 100 µM | – | 72 µM | N[C@@H](C[C@@H](CCC(=O)NCc1ccccc1)C(=O)O)C(=O)O | –
– | – | > 100 µM | > 100 µM | – | 52 µM | N[C@@H](C[C@@H](CCC(=O)O)C(=O)O)C(=O)O | –

Source: ChEMBL document CHEMBL1155082, “Chemo-enzymatic synthesis of a series of 2,4-syn-functionalized (S)-glutamate analogues: new insight into the structure-activity relation of ionotropic glutamate receptor subtypes 5, 6, and 7” (J Med Chem, 2008)
